From ChEMBL document CHEMBL1128471, “Reversible inhibitors of the gastric (H+/K+)-ATPase. 4. Identification of an inhibitor with an intermediate duration of action” (J Med Chem, 1995)
pIC50: −log10 of the molar value.

What was measured:
[1] = target: T1, Potassium-transporting ATPase (Sus scrofa) (UniProt P18434+P19156); test: (§1) Inhibition of K+ -stimulated gastric ATPase activity was measured using lyophilized gastric vesicles at pH 7; assay type: tissue-based; set-up: concentration or dose not given beside the values; conditions: Stomach; concentration not given here
Summary of the method: (§2)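 K+-stimulated ATPase activity was measured in lyophilized (permeabilized) gastric vesicles at pH 7. The value is an IC50, or percent inhibition at the stated concentration where no IC50 could be determined.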

[2] = target: T2, Potassium-transporting ATPase (Rattus norvegicus) (UniProt P09626+P18598); test: Inhibition of pentagastrin-stimulated gastric acid secretion at a single dose of 10 umol/kg.; assay type: functional; conditions: Stomach
Summary of the method: (§3)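 Anesthetized, lumen-perfused rats were given pentagastrin to stimulate gastric acid secretion, and compounds were given iv. The value is an ED50 (µmol/kg iv) with 95% confidence limits, or percent inhibition ± SEM at a single 10 µmol/kg iv dose.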

Canis familiaris [3] = test: Mean percent peak inhibition of histamine-stimulated gastric acid secretion in the heidenhain pouch dog following a single dose of 4 umol/kg through oral administration.; assay type: functional; conditions: Canis lupus familiaris, Stomach
[4] = target: T2, Potassium-transporting ATPase (Rattus norvegicus); test: (§4) Inhibition of pentagastrin-stimulated gastric acid secretion in the anesthetized rat after iv administration; assay type: functional, organism-based; conditions: Stomach; summary of the method: as §3
Canis familiaris [5] = test: Mean percent peak inhibition of histamine-stimulated gastric acid secretion in the heidenhain pouch dog following a single dose of 1 umol/kg through iv administration.; assay type: functional; conditions: Canis lupus familiaris, Stomach
[6] = target: Potassium-transporting ATPase (Sus scrofa, UniProt P19156); test: as §1; assay type: tissue-based, Stomach; summary of the method: as §2
Rattus norvegicus [7] = test: Inhibition of pentagastrin-stimulated gastric acid secretion in the anesthetized rat, ED50 (umol/kg iv) with 95% confidence limits.; assay type: functional; conditions: Stomach; summary of the method: as §3
Rattus norvegicus [8] = test: Inhibition of pentagastrin-stimulated gastric acid secretion in the anesthetized rat at a single dose of 10 umol/kg iv; Insoluble; assay type: functional, organism-based; conditions: Stomach; summary of the method: as §3
[9] = target: T1, Potassium-transporting ATPase (Sus scrofa); test: Inhibition of K+ -stimulated gastric ATPase activity was measured using lyophilized gastric vesicles at pH 7 at 10; assay type: tissue-based; conditions: Stomach; concentration not given here; summary of the method: as §2
[10] = target: T1, Potassium-transporting ATPase (Sus scrofa); test: as §1; assay type: tissue-based; conditions: Stomach; concentration not given here; summary of the method: as §2
Rattus norvegicus [11] = test: as §4; assay type: functional, Stomach; summary of the method: as §3
[12] = target: T1, Potassium-transporting ATPase (Sus scrofa); test: Inhibition of K+ -stimulated gastric ATPase activity was measured using lyophilized gastric vesicles at pH 7 at 100; assay type: tissue-based; conditions: Stomach; concentration not given here; summary of the method: as §2
[13] = target: T3, Potassium-transporting ATPase (Sus scrofa, UniProt P18434+P19156); test: Inhibition of K+ -stimulated gastric ATPase activity was measured using lyophilized gastric vesicles at pH 7; Insoluble; assay type: tissue-based, Stomach
[14] = target: T3, Potassium-transporting ATPase; test: as §1; assay type: tissue-based, Stomach; summary of the method: as §2

Chain of Potassium-transporting ATPase (Sus scrofa, UniProt P19156) (P18434 whole entry): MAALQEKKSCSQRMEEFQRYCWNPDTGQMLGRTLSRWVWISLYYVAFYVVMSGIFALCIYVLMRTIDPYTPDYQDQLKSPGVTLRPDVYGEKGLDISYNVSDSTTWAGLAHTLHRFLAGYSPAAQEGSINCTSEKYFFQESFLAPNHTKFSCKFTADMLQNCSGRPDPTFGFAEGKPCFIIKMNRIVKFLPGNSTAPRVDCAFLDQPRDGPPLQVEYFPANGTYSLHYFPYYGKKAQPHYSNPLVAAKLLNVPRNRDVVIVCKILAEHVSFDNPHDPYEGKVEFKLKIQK
Chain of Potassium-transporting ATPase (Sus scrofa, UniProt P19156) (P19156 whole entry): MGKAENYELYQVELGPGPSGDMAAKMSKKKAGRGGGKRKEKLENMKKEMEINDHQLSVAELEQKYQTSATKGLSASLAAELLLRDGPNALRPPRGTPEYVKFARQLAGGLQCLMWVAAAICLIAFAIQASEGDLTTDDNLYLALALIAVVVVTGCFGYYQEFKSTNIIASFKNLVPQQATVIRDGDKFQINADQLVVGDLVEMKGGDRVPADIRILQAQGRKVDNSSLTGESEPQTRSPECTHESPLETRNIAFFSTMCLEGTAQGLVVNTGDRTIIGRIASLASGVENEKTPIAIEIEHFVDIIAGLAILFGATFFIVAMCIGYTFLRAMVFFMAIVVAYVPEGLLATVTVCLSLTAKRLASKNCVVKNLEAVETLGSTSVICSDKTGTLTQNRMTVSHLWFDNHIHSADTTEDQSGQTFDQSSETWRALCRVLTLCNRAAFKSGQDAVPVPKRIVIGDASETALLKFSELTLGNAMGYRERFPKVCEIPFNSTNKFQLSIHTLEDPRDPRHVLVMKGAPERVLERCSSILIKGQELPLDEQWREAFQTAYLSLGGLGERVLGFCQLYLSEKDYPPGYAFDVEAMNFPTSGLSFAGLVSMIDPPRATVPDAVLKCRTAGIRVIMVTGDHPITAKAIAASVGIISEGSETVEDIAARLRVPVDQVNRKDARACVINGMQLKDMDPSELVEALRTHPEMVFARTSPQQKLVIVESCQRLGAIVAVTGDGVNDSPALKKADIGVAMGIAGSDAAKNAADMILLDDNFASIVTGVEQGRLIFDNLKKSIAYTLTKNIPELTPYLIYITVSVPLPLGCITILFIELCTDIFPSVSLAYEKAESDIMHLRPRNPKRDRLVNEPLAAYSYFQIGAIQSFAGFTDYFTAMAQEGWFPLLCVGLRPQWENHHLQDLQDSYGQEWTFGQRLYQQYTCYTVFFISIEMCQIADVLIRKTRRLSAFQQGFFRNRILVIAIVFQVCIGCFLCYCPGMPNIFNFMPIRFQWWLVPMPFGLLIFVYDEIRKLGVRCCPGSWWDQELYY
T3 sequence (P18434 whole entry): as the sequence (P18434 whole entry) above
T3 sequence (P19156 whole entry): as the sequence (P19156 whole entry) above

Structure (SMILES)	inhibition in vivo at 4 µmol/kg (Canis familiaris [3])	ED50 [4]	inhibition in vivo at 1 µmol/kg (Canis familiaris [5])	pIC50 [6]	other results
CCCC(=O)c1cnc2c(OC)cccc2c1Nc1ccc(N2CCCC2)cc1C	–	–	–	–	inhibition [1]: 5%; inhibition [2]: 0%
CCCC(=O)c1cnc2c(CO)cccc2c1Nc1ccc(O)cc1C	29%	2.09 µmol/kg	64%	–	–
COCCOc1cccc2c(Nc3ccccc3C)c(C(=O)C(C)C)cnc12	86%	3.61 µmol/kg	65%	5.85	–
CCCC(=O)c1cnc2c(OCCOCCO)cccc2c1Nc1ccccc1C	–	1.89 µmol/kg	52%	–	–
CCCC(=O)c1cnc2c(OCCOC)cccc2c1Nc1ccccc1C	81%	2.75 µmol/kg	51%	–	–
CCCC(=O)c1cnc2c(C)cccc2c1Nc1ccccc1F	–	–	–	–	inhibition [1]: 53%; inhibition [2]: 29%
CCCC(=O)c1cnc2c(OC)cccc2c1Nc1cc(F)cc(F)c1	–	–	–	–	inhibition [1]: 63%
CCCC(=O)c1cnc2c(C)cccc2c1Nc1ccc(OC)cc1OC	–	3.9 µmol/kg	41%	5.62	–
CCCC(=O)c1cnc2c(OCCCNC(C)=O)cccc2c1Nc1c(C)cccc1C	40%	–	86%	5.74	inhibition [2]: 75%
CCCC(=O)c1cnc2c(OCCOC)cccc2c1Nc1ccc(F)cc1C	46%	2.91 µmol/kg	65%	5.46	–
CCCC(=O)c1cnc2c(OC)cccc2c1Nc1ccc(O)c(CN(C)C)c1	–	–	–	–	inhibition [1]: 35%
CCC(=O)c1cnc2c(OCCO)cccc2c1Nc1ccccc1C	82%	1.72 µmol/kg	82%	6.12	–
CCCC(=O)c1cnc2c(C)cccc2c1Nc1cc(C)ccc1OC	–	–	–	–	inhibition [1]: 56%
CCCC(=O)c1cnc2c(CO)cccc2c1Nc1ccccc1C	56%	1.72 µmol/kg	39%	–	–
CCC(=O)c1cnc2c(OCCOC)cccc2c1Nc1ccccc1C	66%	1.92 µmol/kg	80%	6.11	–
Cc1cc(F)ccc1Nc1c(C(=O)C(C)C)cnc2c(OCCO)cccc12	75%	4.2 µmol/kg	66%	5.80	–
CCCC(=O)c1cnc2c(OC)cccc2c1Nc1ccc(OC)cc1C	–	7.61 µmol/kg	71%	5.90	–
CCCC(=O)c1cnc2c(C)cccc2c1Nc1ccccc1CC	–	3.05 µmol/kg	66%	5.54	–
CCCC(=O)c1cnc2c(OC)cccc2c1Nc1c(C)ccc(O)c1C	–	5.6 µmol/kg	36%	–	inhibition [1]: 35%
CCCC(=O)c1cnc2c(C)cccc2c1Nc1cc(OC)ccc1OC	–	–	–	–	inhibition [1]: 29%; inhibition [2]: 28%
Cc1cc(O)ccc1Nc1c(C(=O)C(C)C)cnc2c(CO)cccc12	–	1.72 µmol/kg	47%	7.44	–

Structure (SMILES)	inhibition in vivo at 4 µmol/kg (Canis familiaris [3])	ED50 [4]	inhibition in vivo at 1 µmol/kg (Canis familiaris [5])	pIC50 [6]	other results
CCC(=O)c1cnc2c(OCCO)cccc2c1Nc1ccc(F)cc1C	72%	2.85 µmol/kg	58%	5.70	–
CCCC(=O)c1cnc2c(OC)cccc2c1Nc1ccccc1OC	18%	3.56 µmol/kg	73%	5.82	–
Cc1cc(F)ccc1Nc1c(C(=O)C(C)C)cnc2c(CO)cccc12	42%	3.57 µmol/kg	59%	–	–
CCCC(=O)c1cnc2c(C)cccc2c1Nc1ccccc1C	–	3.12 µmol/kg	38%	5.52	–
CCCC(=O)c1cnc2c(C3CO3)cccc2c1Nc1ccccc1C (stereo not drawn)	–	–	53%	5.52	ED50 (Rattus norvegicus [7]): 3.1 µmol/kg
CCCC(=O)c1cnc2ccc(-c3ccccc3)cc2c1Nc1ccccc1C	–	–	–	–	inhibition (Rattus norvegicus [8]): Insoluble; inhibition [9]: 35%
CCCC(=O)c1cnc2c(C(C)O)cccc2c1Nc1ccc(O)cc1C (stereo not drawn)	–	2.74 µmol/kg	30%	7.21	–
CCCC(=O)c1cnc2c(OC)cccc2c1Nc1ccc(O)c(Cl)c1	–	–	–	–	inhibition [1]: 16%
CCCC(=O)c1cnc2c(OC)cccc2c1Nc1cc(F)c(O)c(F)c1	–	–	–	–	inhibition [1]: 11%
CCCC(=O)c1cnc2c(F)cccc2c1Nc1ccc(O)cc1C	17%	4.66 µmol/kg	31%	6.15	–
CCCC(=O)c1cnc2c(OC)cccc2c1Nc1ccc(OC(=O)C(C)C)cc1C	25%	–	–	–	inhibition [10]: 44%
CCCC(=O)c1cnc2c(OC)cccc2c1Nc1ccc(O)cc1C	46%	1.98 µmol/kg	76%	6.68	–
CCC(=O)c1cnc2c(OCCOC)cccc2c1Nc1ccc(F)cc1C	94%	–	36%	5.70	Inhibition (Rattus norvegicus [11]): 70%
CCCC(=O)c1cnc2c(OC)cccc2c1Nc1cccc(C)c1C	67%	–	77%	5.85	inhibition [2]: 60%
CCCC(=O)c1cnc2c(OC)cccc2c1Nc1c(C)cccc1C	75%	5.24 µmol/kg	62%	5.80	–
CCCC(=O)c1cnc2c(OC)cccc2c1Nc1ccc(CO)cc1	–	–	–	–	inhibition [1]: 38%
CCCC(=O)c1cnc2c(C(=O)O)cccc2c1Nc1ccccc1C	–	–	–	5.23	inhibition (Rattus norvegicus [8]): Insoluble
Cc1ccccc1Nc1c(C(=O)C(C)C)cnc2c(OCCO)cccc12	54%	2.07 µmol/kg	56%	6.00	–
CCCC(=O)c1cnc2c(C(C)O)cccc2c1Nc1ccccc1C (stereo not drawn)	49%	3.69 µmol/kg	46%	6.43	–
CCCC(=O)c1cnc2cc(CO)ccc2c1Nc1ccccc1C	–	–	–	–	inhibition [12]: 44%
CCCC(=O)c1cnc2c(OC)cccc2c1Nc1ccc([N+](=O)[O-])cc1C	–	–	–	–	inhibition [10]: 17%

Structure (SMILES)	inhibition in vivo at 4 µmol/kg (Canis familiaris [3])	ED50 [4]	inhibition in vivo at 1 µmol/kg (Canis familiaris [5])	pIC50 [6]	other results
CCCC(=O)c1cnc2c(OC)cccc2c1Nc1cc(C)c(O)c(C)c1	–	–	–	–	IC50 [13]: Insoluble
CCCC(=O)c1cnc2c(Oc3cnccn3)cccc2c1Nc1ccccc1C	43%	2.9 µmol/kg	49%	5.70	–
CCCC(=O)c1cnc2c(OC)cccc2c1Nc1ccc(F)cc1C	64%	3.9 µmol/kg	36%	5.64	–
CCCC(=O)c1cnc2c(OC)cccc2c1Nc1ccc(OC(=O)CC)cc1C	45%	–	–	4.72	–
CCC(=O)c1cnc2c(CO)cccc2c1Nc1ccc(O)cc1C	24%	–	59%	6.74	inhibition [2]: 90%
CCC(=O)c1cnc2c(CO)cccc2c1Nc1ccccc1C	35%	–	83%	6.42	inhibition [2]: 74%
CCCC(=O)c1cnc2c(C3OC3CO)cccc2c1Nc1ccccc1C (stereo in doubt; 29a)	–	–	–	–	pIC50 [14]: 5.51
CCCC(=O)c1cnc2c(OC)cccc2c1Nc1ccccc1OCC	–	4.9 µmol/kg	–	5.70	–
CCCC(=O)c1cnc2c(OCCO)cccc2c1Nc1ccccc1C	96%	2.4 µmol/kg	64%	–	–
CCCC(=O)c1cnc2c(OCCOCCOCCO)cccc2c1Nc1ccccc1C	78%	–	20%	–	–
CCCC(=O)c1cnc2c(OC)cccc2c1Nc1ccc(O)c(F)c1	–	–	–	–	inhibition [1]: 40%
CCCC(=O)c1cnc2c(C)cccc2c1Nc1ccc(Cl)cc1Cl	–	–	–	–	inhibition [1]: 31%
CCCC(=O)c1cnc2c(OC)cccc2c1Nc1ccc(OC(C)=O)cc1C	44%	–	–	–	inhibition [10]: 25%
CCCC(=O)c1cnc2c(C)cccc2c1Nc1ccc(Cl)cc1C	–	–	–	–	inhibition [1]: 15%
CCCC(=O)c1cnc2c(OC)cccc2c1Nc1ccccc1CC	85%	2.35 µmol/kg	77%	6.05	–
CCCC(=O)c1cnc2c(C)cccc2c1Nc1c(C)cccc1C	–	2.88 µmol/kg	45%	5.51	–
CCCC(=O)c1cnc2c(OCCO)cccc2c1Nc1ccc(F)cc1C	80%	2.92 µmol/kg	44%	–	–
CCCC(=O)c1cnc2c(OC)cccc2c1Nc1ccccc1C	83%	2.6 µmol/kg	67%	5.77	–
CCCC(=O)c1cnc2cc(OC)ccc2c1Nc1ccccc1C	–	–	–	–	inhibition [2]: 28%; inhibition [9]: 41%
CCCC(=O)c1cnc2c(CCCO)cccc2c1Nc1ccccc1C	48%	–	–	5.59	inhibition [2]: 63%
CCCC(=O)c1cnc2c(OC)cccc2c1Nc1c(C)cc(O)cc1C	25%	6.4 µmol/kg	32%	6.30	–
